pIC50: −log10 of the molar value.
Experiments:
[1] = test system: Caco-2; assay: Caco-2 cell permeability coefficient was determined after 120 min of incubation; format: functional, cell-based; details: Homo sapiens
Summary of the method: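 Caco-2 cells grown 21 days on permeable polycarbonate transwell filters; apparent permeability coefficient measured after 120 min incubation per a published method; total compound recovery calculated at end of experiment.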

[2] = test system: L1210; assay: In vitro cytotoxicity against L1210 murine leukemia cells after 48 hr of continuous exposure; format: functional, cell-based; details: Mus musculus, L1210, 48 h
Summary of the method: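 L1210 murine leukaemia cells (from NCI) under continuous drug exposure for 48 h; IC50 taken from dose–response curves, mean±SE of at least two experiments.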

[3] = test system: Mus musculus; assay: Median survival time of mice injected with L1210 cells intravenously versus untreated mice at an optimal (non toxic) dose of 12.5 mg/kg; format: functional; details: route intravenous
[4] = test system: Mus musculus; assay: Median survival time of mice injected with L1210 cells intravenously versus untreated mice at an optimal (non toxic) dose of 25 mg/kg; format: functional; details: route intravenous
[5] = test system: Mus musculus; assay: Median survival time of mice injected with L1210 cells intravenously versus untreated mice at an optimal (non toxic) dose of 100 mg/kg; format: functional; details: route intravenous
[6] = test system: Mus musculus; assay: Median survival time of mice injected with L1210 cells intravenously versus untreated mice at an optimal (non toxic) dose of 50 mg/kg; format: functional; details: route intravenous
[7] = test system: Mus musculus; assay: Median survival time of mice injected with L1210 cells intraperitoneally versus untreated mice at an optimal (non toxic) dose of 12.5 mg/kg; format: functional; details: route intraperitoneal

Row | Compound | Papp [1] [×10⁻⁶ cm/s] | pIC50 [2] | further results
1 | C=C(F)C(=O)Nc1cc(C(=O)Nc2ccccc2)n(C)c1 | 39.6 | < 5.30 | 
2 | C=C(Br)C(=O)Nc1ccccc1 |  | 7.43 | T/C [3]: 117%
3 | C=C(Br)C(=O)Nc1cc(C(=O)Nc2ccccc2)n(C)c1 | 1.2 | 7.37 | T/C [4]: 100%
4 | C=C(Br)C(=O)Nc1cc(C(=O)Nc2cc(C(=O)Nc3cc(C(=O)Nc4cc(C(=O)NCCC(=N)N)n(C)c4)n(C)c3)n(C)c2)n(C)c1 | 38.2 |  | 
5 | C=C(Br)C(=O)Nc1cc(C(=O)NCCC(=N)N)n(C)c1 | 0.69 | < 5.60 | 
6 | C=CC(=O)Nc1cc(C(=O)Nc2cc(C(=O)Nc3cc(C(=O)Nc4cc(C(=O)NCCC(=N)N)n(C)c4)n(C)c3)n(C)c2)n(C)c1 |  | 5.70 | 
7 | C=C(F)C(=O)Nc1cc(C(=O)Nc2cc(C(=O)Nc3cc(C(=O)Nc4cc(C(=O)NCCC(=N)N)n(C)c4)n(C)c3)n(C)c2)n(C)c1 |  | < 6.10 | 
8 | C=C(Br)C(=O)Nc1cc(C(=O)NCCC#N)n(C)c1 |  | 7.28 | T/C [5]: 100%
9 | C=C(Br)C(=O)Nc1cc(C(=O)Nc2cc(C(=O)Nc3cc(C(=O)Nc4cc(C(=O)NCCN=C(N)N)n(C)c4)n(C)c3)n(C)c2)n(C)c1 |  | 8.74 | 
10 | C=C(Br)C(=O)Nc1cc(C(=O)Nc2cc(C(=O)NCCN=C(N)N)n(C)c2)n(C)c1 |  | < 6.30 | 
11 | C=C(Br)C(=O)Nc1ccc(F)cc1 |  | 7.23 | T/C [6]: 100%
12 | C=C(Br)C(=O)Nc1ccc(N(C)C)cc1.Cl |  | 7.27 | T/C [4]: 100%
13 | C=C(Br)C(=O)Nc1ccc(C(=N)N)cc1 | 3.9 | < 5.30 | 
14 | C=C(Br)C(=O)Nc1cc(C(=O)Nc2cc(C(=O)Nc3cc(C(=O)NCCN=C(N)N)n(C)c3)n(C)c2)n(C)c1 |  | 7.57 | 
15 | C=C(Br)C(=O)Nc1cc(C(=O)Nc2cc(C(=O)Nc3cc(C(=O)NCCC(=N)N)n(C)c3)n(C)c2)n(C)c1.Cl | 15.2 |  | T/C [7]: 175%
16 | C=C(Br)C(=O)Nc1cc(C(=O)Nc2cc(C(=O)NCCC(=N)N)n(C)c2)n(C)c1 | 5.58 | 5.89 | 

— ChEMBL document CHEMBL1135125, “Cytotoxic alpha-bromoacrylic derivatives of low molecular weight” (Bioorg Med Chem Lett, 2002)
